# Published values gathered from unrelated publications.
# PSMB8: Proteasome subunit beta type-8 (PSMB8, Homo sapiens, UniProt P28062)
# DHODH: Dihydroorotate dehydrogenase (quinone), mitochondrial (DHODH, Homo sapiens, UniProt Q02127)
# DYRK1B: Dual specificity tyrosine-phosphorylation-regulated kinase 1B (DYRK1B, Homo sapiens, UniProt Q9Y463)
# TYMS: Thymidylate synthase (TYMS, Homo sapiens, UniProt P04818)
SMILES,target,assay,conditions,IC50
CC(C)C[C@H](NC(=O)c1ccc(-c2ccccc2)nc1)C(=O)N[C@@H](CC(C)C)C(=O)N[C@H](/C=C/S(C)(=O)=O)Cc1ccc(CN)cc1,PSMB8,"enzyme activity, inhibitor",lysate,> 10 µM
CCOCc1nc(O)c(-c2nnc(Cc3ccc(Cl)cn3)o2)c(O)c1-c1c(OC)cccc1OC,"Alpha-1D adrenergic receptor (ADRA1D, Homo sapiens, UniProt P25100)","ligand displacement, radioligand",,> 30 µM
Cc1nc(Nc2ccc(S(F)(F)(F)(F)F)cc2)c2c(C(F)(F)F)noc2n1,DHODH,"enzyme activity, inhibitor, absorbance",,> 100 µM
C=C1/C(=C\C=C2/CCC[C@]3(C)[C@@H]([C@H](C)/C=C/[C@@H](O)C4CC4)CC[C@@H]23)C[C@@H](O)C[C@@H]1O,"Multidrug resistance-associated protein 1 (ABCC1, Homo sapiens, UniProt P33527)","transporter uptake, inhibitor, radiometric",cell membranes,12.3 µM
Cc1cc(Nc2ccc(C(C)(C)C)cc2)n2ncnc2n1,DHODH,"enzyme activity, inhibitor",,> 100 µM
CCn1ncc2c1-c1cnc(N)c(c1)O[C@H](C)c1cc(F)ccc1-c1nn(C)nc1C2,"Ephrin type-A receptor 1 (EPHA1, Homo sapiens, UniProt P21709)","enzyme activity, inhibitor, radiometric",,0.285 µM
COC[C@@H](C)NC1CCC(Nc2cc(-c3cccc(NCC4(C#N)CCOCC4)n3)c(Cl)cn2)CC1 (some centres unmarked),DYRK1B,"enzyme activity, inhibitor, FRET",,0.35 µM
COC(=O)C1CCN(C(=O)c2ccc(NCc3cnc4nc(N)nc(N)c4n3)cn2)CC1,TYMS,"enzyme activity, inhibitor",,80 µM
CC(C)C[C@H](NC(=O)c1cc(Cl)ccc1Cl)C(=O)N[C@@H](CC(C)C)C(=O)N[C@H](/C=C/S(C)(=O)=O)Cc1ccc(CN)cc1,PSMB8,"enzyme activity, inhibitor",lysate,1.83 µM
O=C(CSc1ncn[nH]1)Nc1ccc(C23CC4CC(CC(C4)C2)C3)cc1,"Transcriptional enhancer factor TEF-4 (TEAD2, Homo sapiens, UniProt Q15562)","enzyme activity, inhibitor",,0.71 µM
COC1CCC(C[C@H](NC(=O)[C@H](CC(C)C)NC(=O)c2cnc(C)s2)C(=O)N[C@H](/C=C/S(C)(=O)=O)Cc2ccc(CN)cc2)CC1 (some centres unmarked),PSMB8,"enzyme activity, inhibitor",lysate,> 10 µM
Cc1ccc(NC(=O)c2ccc(C)c(C(F)(F)F)c2)cc1C#Cc1nn(C2CCC(O)CC2)c2ncnc(N)c12 (centres unmarked),"Ephrin type-A receptor 7 (EPHA7, Homo sapiens, UniProt Q15375)","enzyme activity, inhibitor, radiometric",,0.143 µM
CCOC(=O)C1CCN(C(=O)c2ccc(N(CC)Cc3cnc4nc(N)nc(N)c4n3)cc2)CC1,TYMS,"enzyme activity, inhibitor",,91.9 µM
C[C@@H]1O[C@H](CNS(=O)(=O)c2ccc(C#CC3CC3)s2)[C@@H](O)[C@H](O)[C@@H]1O,"Fucose-binding lectin PA-IIL (lecB, Pseudomonas aeruginosa, UniProt Q9HYN5)","enzyme activity, inhibitor",,2.5 µM
Cc1ncc(C(=O)N[C@H](C(=O)N[C@@H](CC(C)C)C(=O)N[C@H](/C=C/S(C)(=O)=O)Cc2ccc(CN)cc2)C2CCCCC2)s1,PSMB8,"enzyme activity, inhibitor",lysate,3.14 µM
Oc1ccc(Cl)cc1Nc1nc(NCC2CCCO2)c2ccccc2n1 (centres unmarked),"Lysosomal acid glucosylceramidase (GBA1, Homo sapiens, UniProt P04062, R534H)","enzyme activity, inhibitor, fluorescence",pH 5.9,1.5 µM
Cc1ncc(C(=O)N[C@@H](CC(C)C)C(=O)N[C@@H](CC2CCC(C)CC2)C(=O)N[C@H](/C=C/S(C)(=O)=O)Cc2ccc(CN)cc2)s1 (some centres unmarked),PSMB8,"enzyme activity, inhibitor",lysate,> 10 µM
CN1CCN(c2ccc(Nc3ncc4cc(C#N)c(=O)n(C5CCCC5)c4n3)cc2)CC1,"Ephrin type-B receptor 3 (EPHB3, Homo sapiens, UniProt P54753)","enzyme activity, inhibitor",,2.54 µM
Nc1ncnc2c1ncn2[C@@H]1O[C@H](CSCCNC(=O)NCc2ccccc2)[C@@H](O)[C@H]1O,"Protein arginine N-methyltransferase 7 (PRMT7, Homo sapiens, UniProt Q9NVM4)","enzyme activity, inhibitor, radiometric",,< 2.4 µM
COc1ccc(C[C@H](NC(=O)[C@H](C)NC(=O)CN2CCOCC2)C(=O)N[C@@H](CC2CCC(C(F)(F)F)CC2)C(=O)[C@@]2(C)CO2)cc1 (some centres unmarked),PSMB8,"enzyme activity, inhibitor",lysate,0.191 µM
CCOc1ccc2c(-c3cc(C)nc(Nc4cc(OC)cc(C(F)(F)F)c4)n3)cnn2n1,DYRK1B,"enzyme activity, inhibitor",,> 10 µM
Cc1nc(NC2CCc3cc(Cl)ccc3C2)c2c(C)noc2n1 (centres unmarked),DHODH,"enzyme activity, inhibitor, absorbance",,> 100 µM
Oc1ccc2ccccc2n1,"Serum paraoxonase/arylesterase 1 (PON1, Homo sapiens, UniProt P27169)","enzyme activity, inhibitor",,4.4 µM
NC(=O)C1CCN(C(=O)c2ccc(NCc3cnc4nc(N)nc(N)c4n3)cc2)CC1,TYMS,"enzyme activity, inhibitor",,42 µM
Cc1nc(Nc2ccc(C(F)(F)F)cc2)c2c(C(F)(F)F)noc2n1,DHODH,"enzyme activity, inhibitor, absorbance",,18 µM
CC/C(=N\NC(=O)C(C)Nc1ccccc1)c1ccc(O)c(C)c1O (centres unmarked),"Ribosomal protein S6 kinase beta-1 (RPS6KB1, Homo sapiens, UniProt P23443)","enzyme activity, inhibitor",,0.0335 µM
Cc1ncc(C(=O)N[C@@H](CC2CCC(C)CC2)C(=O)N[C@@H](CC(C)C)C(=O)N[C@H](/C=C/S(C)(=O)=O)Cc2ccc(CN)cc2)s1 (some centres unmarked),PSMB8,"enzyme activity, inhibitor",lysate,> 10 µM
CS(=O)(=O)c1ccc(-c2nc3ccccn3c2Nc2ccccc2)cc1,"Prostaglandin G/H synthase 2 (PTGS2, Homo sapiens, UniProt P35354)","enzyme activity, inhibitor",,0.07 µM
COc1ccc(S(=O)(=O)ON=C2C=C(C)C(=O)C(C)=C2)cc1,"Histone acetyltransferase KAT7 (KAT7, Homo sapiens, UniProt O95251)","enzyme activity, inhibitor, radiometric",,> 100 µM
COc1ccc(C[C@H](NC(=O)[C@H](C)NC(=O)CN2CCOCC2)C(=O)N[C@@H](CC2CCC(OC)CC2)C(=O)[C@@]2(C)CO2)cc1 (some centres unmarked),PSMB8,"enzyme activity, inhibitor",lysate,3.98 µM
O=c1c2cc(Br)c(Br)n2cc2n1CCC2,"Proteasome subunit beta type-8, chymotrypsin-like site (PSMB8, Homo sapiens, UniProt P28062)","enzyme activity, inhibitor",,> 100 µM
Cc1c(C(=O)NC(C)c2nc[nH]n2)[nH]c(Cl)c1C1(c2ccc(C(F)(F)F)nc2)CC1 (centres unmarked),DHODH,"enzyme activity, inhibitor",,> 100 µM
